# Key:
# Clostridioides difficile [1] = test: Antibacterial activity against Clostridium difficile ATCC 43255 incubated for 46 hrs in anaerobic condition by CLSI-based broth microdilution assay; type: functional
# Clostridioides difficile [2] = test: Antibacterial activity against Clostridium difficile ATCC 700057 incubated for 46 hrs in anaerobic condition by CLSI-based broth microdilution assay; type: functional
# Clostridioides difficile [3] = test: Antibacterial activity against Clostridium difficile BAA-1805 incubated for 46 hrs in anaerobic condition by CLSI-based broth microdilution assay; type: functional
# Clostridioides difficile [4] = test: Antibacterial activity against Clostridium difficile BAA-1875 incubated for 46 hrs in anaerobic condition by CLSI-based broth microdilution assay; type: functional
# Clostridioides difficile [5] = test: Antibacterial activity against Clostridium difficile ATCC 9689 incubated for 46 hrs in anaerobic condition by CLSI-based broth microdilution assay; type: functional; conditions: ATCC 9689 = DSM 1296
# Clostridioides difficile [6] = test: Antibacterial activity against Clostridium difficile 8260 incubated for 46 hrs in anaerobic condition by CLSI-based broth microdilution assay; type: functional
# Clostridioides difficile [7] = test: Antibacterial activity against Clostridium difficile 8282 incubated for 46 hrs in anaerobic condition by CLSI-based broth microdilution assay; type: functional
# Clostridioides difficile [8] = test: Antibacterial activity against Clostridium difficile 5680 incubated for 46 hrs in anaerobic condition by CLSI-based broth microdilution assay; type: functional
# Clostridioides difficile [9] = test: Antibacterial activity against Clostridium difficile 8264 incubated for 46 hrs in anaerobic condition by CLSI-based broth microdilution assay; type: functional
# Clostridioides difficile [10] = test: Antibacterial activity against Clostridium difficile 8290 incubated for 46 hrs in anaerobic condition by CLSI-based broth microdilution assay; type: functional
# [11] = test system: Mycobacterium tuberculosis; test: Antimycobacterial activity against recombinant Mycobacterium tuberculosis H37Rv expressed in green fluorescence protein by measuring increase in fluorescence after 10 days in presence of middlebrook 7H9/OADC medium by GFP reporter gene assay; type: functional; conditions: 240 h, time 10 day
# Staphylococcus aureus [12] = test: Antibacterial activity against Staphylococcus aureus ATCC 29213 incubated overnight by broth dilution method; type: functional
# Summary of the method: (§1)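 Strains pre-grown overnight at 37 °C on Mueller Hinton II agar; CLSI broth dilution, inoculum about 7.5 × 10^5 CFU/well. Compounds taken from 1.0 mg/mL stocks in 50 % methanol/H2O, diluted in H2O as 2-fold series. Plates held at 37 °C overnight; MIC read visually as lowest concentration with no growth.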
# Bacillus subtilis = test: Antibacterial activity against Bacillus subtilis DSM3256 incubated overnight by broth dilution method; type: functional; summary of the method: as §1
# [13] = Aqueous solubility of the compound in phosphate buffer at pH 7 after 5 hrs by UHPLC analysis; type: physicochemical
# Summary of the method: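 Solid added to 1.0 mL pH 7 phosphate buffer containing 50 µg/mL caffeine internal standard until saturated. Stirred 5 h at room temperature, passed through a 0.22 µm filter, then run on C18 UHPLC with a water/MeCN + 0.1 % HCOOH gradient. Analyte/IS peak-area ratio was converted to concentration using a linear calibration from MeOH standards at 50–500 µg/mL.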
# Clostridioides difficile [14] = test: Antibacterial activity against Clostridium difficile under anaerobic condition by CLSI-based broth microdilution assay; type: functional
# Summary of the method: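 Isolates streaked on Brucella agar with hemin, vitamin K and 5% sheep blood, anaerobic 35–37°C, 44–48 h. CLSI broth microdilution in Brucella broth with hemin, vitamin K, 5% laked horse blood. Test agents in DMSO, 2-fold series, 16–0.015 µg/mL. Inoculum from a 0.5 McFarland suspension diluted 1:10. Incubated anaerobically 35–37°C, read at 46 h; MIC = lowest concentration inhibiting visible growth.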
# Clostridioides difficile [15] = test: Antibacterial activity against Clostridium difficile incubated for 48 hrs by microbroth dilution method; type: functional
# Summary of the method: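 Per CLSI, anaerobic broth microdilution in Brucella broth with hemin, vitamin K and 5% laked horse blood. Isolates pre-grown anaerobically on supplemented Brucella blood agar, 35–37 °C, 44–48 h. Inoculum at 0.5 McFarland, diluted 1:10. 2-fold drug series from DMSO, 16–0.015 µg/mL. Incubated anaerobically at 35–37 °C and read at 46 h. MIC is the lowest concentration inhibiting visible growth.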
# Staphylococcus aureus [16] = test: Antibacterial activity against Staphylococcus aureus by CLSI-based broth microdilution method; type: functional
# Summary of the method: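 S. aureus ATCC29213 grown overnight at 37 °C on MH II agar. MIC by CLSI broth dilution at about 7.5 × 10^5 CFU/well. Compounds diluted 2-fold in water from 1.0 mg/mL stocks in 50% methanol. Plates incubated overnight at 37 °C. MIC is the lowest concentration with no growth, read by eye.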
SMILES,MIC (Clostridioides difficile [1]) [µg/mL],MIC (Clostridioides difficile [2]) [µg/mL],MIC (Clostridioides difficile [3]) [µg/mL],MIC (Clostridioides difficile [4]) [µg/mL],MIC (Clostridioides difficile [5]) [µg/mL],MIC (Clostridioides difficile [6]) [µg/mL],MIC (Clostridioides difficile [7]) [µg/mL],MIC (Clostridioides difficile [8]) [µg/mL],MIC (Clostridioides difficile [9]) [µg/mL],MIC (Clostridioides difficile [10]) [µg/mL],MIC90 [11] [µg/mL],MIC (Staphylococcus aureus [12]) [µg/mL],MIC (Bacillus subtilis) [µg/mL],solubility at 5 h [13] [µg/mL],MIC (Clostridioides difficile [14]) [µg/mL],MIC (Clostridioides difficile [15]) [µg/mL],MIC (Staphylococcus aureus [16]) [µg/mL]
CCc1c(Cl)c(OCCCn2cc(CCN3CCC(N)CC3)nn2)c(Cl)c(OCCCn2cc(CCN3CCC(N)CC3)nn2)c1C(=O)O[C@@H]1[C@@H](O)[C@@H](OC)[C@@H](OC/C2=C\C=C\C[C@H](O)/C(C)=C/[C@H](CC)[C@@H](O[C@@H]3OC(C)(C)[C@@H](OC(=O)C(C)C)[C@H](O)[C@@H]3O)/C(C)=C/C(C)=C/C[C@@H]([C@@H](C)O)OC2=O)O[C@H]1C,> 16,> 16,> 16,> 16,> 16,> 16,> 16,> 16,> 16,> 16,16,> 64,8,451,,,
CCc1c(Cl)c(O)c(Cl)c(O)c1C(=O)O[C@@H]1[C@@H](O)[C@@H](OC)[C@@H](OC/C2=C\C=C\C[C@H](O)/C(C)=C/[C@H](CC)[C@@H](O[C@@H]3OC(C)(C)[C@@H](OC(=O)C(C)C)[C@H](O)[C@@H]3O)/C(C)=C/C(C)=C/C[C@@H]([C@@H](C)O)OC2=O)O[C@H]1C,0.03,0.03,0.12,0.03,≤ 0.015,0.06,0.03,0.06,0.12,0.03,0.25,8,8,84,0.012,0.25,2

# Reference: ChEMBL document CHEMBL4665898, “Semisynthetic Analogs of the Antibiotic Fidaxomicin-Design, Synthesis, and Biological Evaluation” (ACS Med Chem Lett, 2020)
